Measured values gathered from unrelated publications.
Protocols differ between the studies behind these lines.
Target: Ephrin type-A receptor 3 (EPHA3, Homo sapiens, UniProt P29320)
One construct used (P29320 1-983): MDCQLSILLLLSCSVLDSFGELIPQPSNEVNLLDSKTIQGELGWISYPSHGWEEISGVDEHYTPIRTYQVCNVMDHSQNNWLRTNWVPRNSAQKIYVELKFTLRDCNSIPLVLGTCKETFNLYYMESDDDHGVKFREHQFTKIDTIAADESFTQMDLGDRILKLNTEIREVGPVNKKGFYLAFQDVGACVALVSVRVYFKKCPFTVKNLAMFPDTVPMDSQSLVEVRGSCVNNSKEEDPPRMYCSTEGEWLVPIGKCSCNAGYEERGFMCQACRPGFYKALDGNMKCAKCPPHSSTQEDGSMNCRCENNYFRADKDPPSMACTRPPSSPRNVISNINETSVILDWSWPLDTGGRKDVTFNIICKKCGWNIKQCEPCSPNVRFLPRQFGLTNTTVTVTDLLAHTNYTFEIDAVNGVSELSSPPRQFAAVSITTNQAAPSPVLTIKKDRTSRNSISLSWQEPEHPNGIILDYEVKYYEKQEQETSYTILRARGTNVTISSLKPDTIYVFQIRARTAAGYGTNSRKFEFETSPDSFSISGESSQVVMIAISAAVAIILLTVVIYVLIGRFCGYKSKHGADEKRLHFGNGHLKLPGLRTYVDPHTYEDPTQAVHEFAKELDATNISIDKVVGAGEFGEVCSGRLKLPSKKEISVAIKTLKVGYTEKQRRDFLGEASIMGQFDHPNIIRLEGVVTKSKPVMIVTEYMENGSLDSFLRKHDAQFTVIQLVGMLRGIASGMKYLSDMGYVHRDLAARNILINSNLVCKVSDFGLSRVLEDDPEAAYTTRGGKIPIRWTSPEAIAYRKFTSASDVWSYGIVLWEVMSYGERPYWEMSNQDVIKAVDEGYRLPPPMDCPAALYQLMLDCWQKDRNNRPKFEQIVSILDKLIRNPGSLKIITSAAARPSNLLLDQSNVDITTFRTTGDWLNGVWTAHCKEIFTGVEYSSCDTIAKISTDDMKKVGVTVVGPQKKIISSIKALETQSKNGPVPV

SMILES | observed | mode | technique | concentration | quantity | value
CN(C)C1CCN(CC#Cc2nn(C3CCCC3)c3nc(NCc4ccccc4)ncc23)C1 (stereo not shown) | enzyme activity | inhibitor | FRET | 0.1 µM | inhibition | -6%
Nc1ncnc2occ(-c3ccc(NC(=O)Nc4cc(C(F)(F)F)ccc4F)cc3)c12 | cell-free assay | – | – | 20 µM | remaining signal | 16%
CNC(=O)c1cc2c(Oc3ccc(NC(=O)C4(C(=O)Nc5ccc(F)cc5)CC4)cc3)ccnc2cc1OC | enzyme activity | inhibitor | radiometric | 1 µM | inhibition | 95%
CNC(=O)c1cc(Oc2ccc(NC(=O)Nc3ccc(Cl)c(C(F)(F)F)c3)cc2)ccn1 | enzyme activity | inhibitor | – | 0.3 µM | inhibition | 11%
Cc1ccc(NC(=O)c2ccc(C)c(C(F)(F)F)c2)cc1C#Cc1nn(C2CCC(O)CC2)c2ncnc(N)c12 (stereo not shown) | cell-free assay | – | – | 10 µM | remaining signal | 3%
COc1cccc(CNC(=O)c2nc3scc(COCc4ccc(C(=O)O)cc4)c3c(=O)[nH]2)c1 | cell-free assay | – | competition with immobilised ligand | 1 µM | remaining binding | 91.3%
COc1cc2ncnc(Nc3ccc(F)c(Cl)c3)c2cc1OCCCN1CCOCC1 | cell-free assay | – | – | 0.5 µM | remaining signal | 94.4%
O=C(Nc1cnn(-c2csc(C(=O)NC3COC3)c2)c1)Nc1c(F)cccc1Cl | enzyme activity | inhibitor | – | 5 µM | remaining activity | 96.1%
CO[C@@H](C)c1c(Nc2ccc([C@@H](N(C)C(=O)C3CCS(=O)(=O)CC3)C(F)(F)F)cc2)cnc2cc(Cl)nn12 | cell-free assay | – | competition with immobilised ligand | 1 µM | remaining binding | 90%
CC(C)(O)[C@H]1CC[C@H](Nc2ccc3ncc(-c4cccc(C(F)(F)F)c4)n3n2)CC1 | enzyme activity | inhibitor | – | 1 µM | remaining activity | 107%
Cc1noc([C@H]2C[C@@H](c3ccc(C(F)(F)F)cc3)CN(C(=O)N3CCS(=O)(=O)C3)C2)n1 | cell-free assay | – | competition with immobilised ligand | 1 µM | remaining binding | 100%
O=C1Nc2ccc(Cl)cc2C1=Cc1cc(Cl)c(O)c(Cl)c1 | cell-free assay | – | – | 0.5 µM | remaining signal | 82.5%
O=C(NCCCC1CCCCC1)c1ccc(CNC(=O)c2cnn(-c3ccccc3)c2C(F)(F)F)cc1 | cell-free assay | – | competition with immobilised ligand | 0.1 µM | remaining binding | 91%
Cc1ccc(C(=O)NCc2ccsc2)cc1C#Cc1cn(C(C)C)c2ncnc(N)c12 | enzyme activity | inhibitor | – | 1 µM | activity vs control | 45%
COc1ccc2c(c1)O[C@@H](c1ccc(OC)c(OC)c1)C[C@H]2NC(=O)C1(c2ccc3c(c2)OC(F)(F)O3)CC1 | cell-free assay | – | competition with immobilised ligand | 1 µM | remaining binding | 91%
CC(C)(C)c1nc(-c2cccc(NS(=O)(=O)c3c(F)cccc3F)c2F)c(-c2ccnc(N)n2)s1 | enzyme activity | inhibitor | radiometric | 1 µM | remaining activity | 91%
